Measured values reported in PMC10915268 (Parasites, Hosts and Diseases, 2024).

Legend:
[1] = system: Vero cells; assay: Cytotoxicity test using the MTT assay; format: cell-based; details: read-out: Vero CC50, 2-day compound exposure
How it was run: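 Vero cells were seeded at 104 per well in DMEM with 10% FBS. 12 h later, serial concentrations of test compound were added for 2 days at 37°C, 5% CO2. MTT was then added for 2 h and absorbance read at 490 nm. CC50 was derived from percentage growth inhibition. Run in triplicate, mean±SD.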

[2] = system: P. falciparum 3D7 (CQ-sensitive strain); assay: In vitro antimalarial activity, P. falciparum 3D7; format: cell-based, Plasmodium falciparum; details: for 3D7 Relative SI: selective index (CC50/IC50), relative to SKM13-2HCl = 1
[3] = system: P. falciparum K1 (CQ-resistant strain); assay: In vitro antimalarial activity, P. falciparum K1; format: cell-based, Plasmodium falciparum; details: for K1 Relative SI: selective index (CC50/IC50), relative to SKM13-2HCl = 1
[4] = system: P. berghei NK65; assay: 4-day suppressive test in P. berghei NK65-infected ICR mice; format: in vivo, Plasmodium berghei (ICR mice)
How it was run: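 6-week-old ICR-1 mice were inoculated on day 0 with 107 blood-stage P. berghei NK65. The test compound was given i.v. at 10, 20 or 30 mg/kg once daily for 4 days. Body weight, survival and blood parasites were recorded daily for 2 weeks. At 8 dpi mice were euthanized and livers and spleens harvested.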

[5] = In vivo PK assessment in mice; design: species or system ICR mice; details: oral, 5 mg/kg single dose
How it was run: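 Healthy female 7-week-old ICR mice (about 30 g), kept under specific pathogen-free conditions, three per group. Each got a single oral dose of test compound at 5 mg/kg. Blood was drawn at various times and plasma stored at −80°C. Levels were measured by LC–MS/MS with calibration and QC standards. Kinetic parameters came from regression of plasma concentration versus time.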

[6] = Solubility in deionized water; format: physicochemical; details: saturated aqueous solution, HPLC UV 342 nm
How it was run: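 Saturated solutions of the test compound salt were made in deionized water and measured by UHPLC with UV detection at 342 nm. 1% TFA in water was added to the solvent to keep the salt form. Standards at 5 concentrations gave a linear regression, from which solubility was calculated.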

[7] = Turbidity of 1 mM drug in cell culture media; format: physicochemical; details: 1 mM dissolved in cell culture media (DMEM)
[8] = 10 mg/kg i.v. once daily for 4 days
[9] = 20 mg/kg, organs collected 8 dpi

SMILES | CC50 [1] [nM] | IC50 ([2]; read-out: 3D7 IC50, P. falciparum 3D7, synchronized parasites) [nM] | 3D7 Relative SI [2] | IC50 ([3]; read-out: K1 IC50, P. falciparum K1, synchronized parasites) [nM] | K1 Relative SI [3] | parasitemia [4, 8] | body weight ([4]; 10 mg/kg i.v. once daily for 4 days, infected mice) | parasitemia ([4]; 20 mg/kg i.v. once daily for 4 days) | liver pigmentation [4, 9] | spleen size [4, 9] | parasitemia ([4]; 30 mg/kg i.v. once daily for 4 days) | curative effect (survival) ([4]; 30 mg/kg once daily, 6 dpi) | Tmax_h, time to peak concentration [5] [min] | elimination half-life (t1/2) ([5]; comparison of both drugs) | Cmax/AUC higher than that of SAM13-2HCl ([5]; versus SAM13-2HCl) [fold] | solubility in deionized water [6] [mg/mL] | turbidity [7]
CN(C)CCNC(=O)/C=C/[C@H](Cc1ccccc1)Nc1ccnc2cc(Cl)ccc12 [SKM13-2HCl] | 55200 ± 1100 | 53.1 ± 10 | 1.0 | 366 ± 19.8 | 1 | increased parasitemia | not observed | effectively suppressed parasitemia | decreased liver pigmentation | same size as those of the normal or CQ-treated groups | effectively suppressed parasitemia | complete curative effect | 15 | similar | 2 | 850.8 | transparent
CCN(CC)CCCC(C)Nc1ccnc2cc(Cl)ccc12 (centres unmarked) [CQ, Chloroquine] |  |  | 6.0 |  | 3.5 | significantly reduced parasite density |  |  |  |  |  |  |  |  |  |  | 
